Measurements: ChEMBL document CHEMBL4831494, “Synthesis and evaluation of FAK inhibitors with a 5-fluoro-7H-pyrrolo[2,3-d]pyrimidine scaffold as anti-hepatocellular carcinoma agents” (Eur J Med Chem, 2021)

Key:
Focal adhesion kinase 1 = Focal adhesion kinase 1 (Homo sapiens, UniProt Q05397); experiment: Inhibition of FAK (unknown origin) using Poly(Glu,Tyr) and ATP as substrate measured after 40 mins by Kinase-Glo Plus luminescence assay
cells = conditions: Homo sapiens, YY-8103, 48 h
SMMC-7721 [1] = experiment: cells; conditions: Homo sapiens, SMMC-7721, 48 h
[2] = Toxicity in BALB/c nude mouse assessed as animal's mortality at 30 mg/kg, ip measured on day 11; assay type: organism-based; conditions: in vivo, 264 h, time 11 day
Outline: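 Six-week-old male BALB/c nude mice bearing subcutaneous SMMC7721 xenografts (1.0 × 10⁷ cells); dosing started at mean tumor 25-35 mm³, n = 8 per group. Ip every 3 days in DMSO/propylene glycol/PBS (2:5:3); vehicle 1.0 mL/kg as negative control. Body weight weighed and deaths recorded every 3 days before each dose, through day 19.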

SMMC-7721 [3] = experiment: Antitumor activity against human […] cells xenografted in BALB/c nude mouse assessed as tumor size at 30 mg/kg, ip administered for 19 days (reference value: 600.8 mm3); assay type: functional; conditions: time 19 day
Outline: (§1)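 Male BALB/c nude mice, six weeks old, inoculated s.c. with 1.0 × 10⁷ SMMC7721 cells. Dosing began at mean tumour 25e35 mm³; five randomized groups, n = 8. Solvent DMSO/propylene glycol/PBS 2:5:3 (vehicle 1.0 mL/kg), all given i.p. every 3 days. Tumour size (calipers) and body weight taken before each dose. V = length × width²/2. TGI = [1 − (T−T₀)/(C−C₀)] × 100.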

SMMC-7721 [4] = experiment: Antitumor activity against human […] cells xenografted in BALB/c nude mouse assessed as tumor growth inhibition at 30 mg/kg, ip administered for 19 days; assay type: functional; conditions: SMMC-7721, ip, 456 h, time 19 day, read-out: TGI; outline: as §1
[5] = Toxicity in BALB/c nude mouse assessed as effect on body weight at 30 mg/kg, ip administered for 19 days; assay type: organism-based; conditions: in vivo, 456 h, time 19 day; outline: as §1

Sequence of Focal adhesion kinase 1 (Q05397 whole entry): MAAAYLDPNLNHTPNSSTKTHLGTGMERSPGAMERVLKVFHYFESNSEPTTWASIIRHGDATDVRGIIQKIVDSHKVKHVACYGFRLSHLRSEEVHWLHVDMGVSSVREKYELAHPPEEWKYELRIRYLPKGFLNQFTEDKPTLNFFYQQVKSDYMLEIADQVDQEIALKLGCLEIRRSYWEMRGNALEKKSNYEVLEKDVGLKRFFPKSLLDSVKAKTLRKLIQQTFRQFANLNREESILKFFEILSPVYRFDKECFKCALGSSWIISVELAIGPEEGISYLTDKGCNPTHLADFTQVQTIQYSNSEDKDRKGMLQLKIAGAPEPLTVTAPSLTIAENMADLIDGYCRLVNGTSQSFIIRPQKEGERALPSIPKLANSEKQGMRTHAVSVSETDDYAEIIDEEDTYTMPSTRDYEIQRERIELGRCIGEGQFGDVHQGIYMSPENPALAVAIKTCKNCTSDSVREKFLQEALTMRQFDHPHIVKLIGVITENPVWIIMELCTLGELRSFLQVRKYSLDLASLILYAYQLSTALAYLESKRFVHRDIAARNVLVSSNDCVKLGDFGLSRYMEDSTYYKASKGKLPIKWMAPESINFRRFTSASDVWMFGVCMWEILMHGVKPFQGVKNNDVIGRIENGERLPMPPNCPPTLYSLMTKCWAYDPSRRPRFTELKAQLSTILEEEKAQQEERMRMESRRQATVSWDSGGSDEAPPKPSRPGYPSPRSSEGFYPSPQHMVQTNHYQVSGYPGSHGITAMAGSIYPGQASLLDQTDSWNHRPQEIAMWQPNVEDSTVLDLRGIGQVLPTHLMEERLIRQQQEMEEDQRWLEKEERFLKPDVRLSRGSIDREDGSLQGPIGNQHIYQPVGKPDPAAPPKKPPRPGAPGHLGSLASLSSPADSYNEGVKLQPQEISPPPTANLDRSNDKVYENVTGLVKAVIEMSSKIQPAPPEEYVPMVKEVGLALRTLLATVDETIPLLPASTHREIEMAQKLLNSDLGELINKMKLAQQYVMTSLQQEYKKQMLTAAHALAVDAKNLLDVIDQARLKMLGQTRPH

`CN(c1ncccc1CNc1nc(Nc2ccc3c(c2)CC(=O)N3)nc2[nH]cc(Cl)c12)S(C)(=O)=O` gave an IC50 (Focal adhesion kinase 1) of 0.021 µM, an IC50 (cells) of 13.2 µM and an IC50 (SMMC-7721 [1]) of 21.9 µM.

For `CN(c1ncccc1CNc1nc(Nc2ccc3c(c2)CC(=O)N3)nc2[nH]ccc12)S(C)(=O)=O`, the IC50 (Focal adhesion kinase 1) was 0.055 µM, the IC50 (cells) was 13.6 µM and the IC50 (SMMC-7721 [1]) was 52.8 µM.

With `COc1cc(N2CCOCC2)ccc1Nc1nc(NCc2cccnc2N(C)S(C)(=O)=O)c2c(F)c[nH]c2n1` the IC50 (Focal adhesion kinase 1) was 0.023 µM, the IC50 (cells) was 15.4 µM and the IC50 (SMMC-7721 [1]) was 15.3 µM.

With `CNC(=O)c1ccccc1Nc1nc(Nc2ccc3c(c2)CC(=O)N3)nc2[nH]cc(F)c12` the IC50 (Focal adhesion kinase 1) was 0.022 µM, the IC50 (cells) was 4.69 µM and the IC50 (SMMC-7721 [1]) was 10 µM.

With `CC(=O)Nc1cccc(Nc2nc(NCc3cccnc3N(C)S(C)(=O)=O)c3c(F)c[nH]c3n2)c1` the IC50 (Focal adhesion kinase 1) was 0.021 µM, the IC50 (cells) was 14.4 µM and the IC50 (SMMC-7721 [1]) was 16 µM.

`CN1CCN(c2ccc(Nc3nc(NCc4cccnc4N(C)S(C)(=O)=O)c4c(F)c[nH]c4n3)cc2)CC1` showed an IC50 (Focal adhesion kinase 1) of 0.013 µM, an IC50 (cells) of 2.39 µM and an IC50 (SMMC-7721 [1]) of 13.9 µM.

Compound `CN(c1ncccc1CNc1nc(Nc2cccc(C#N)c2)nc2[nH]cc(F)c12)S(C)(=O)=O` has an IC50 (Focal adhesion kinase 1) of 0.035 µM, an IC50 (cells) of over 100 µM and an IC50 (SMMC-7721 [1]) of over 100 µM.

For `CN(c1ncccc1CNc1nc(Nc2ccc(N3CCOCC3)cc2)nc2[nH]cc(F)c12)S(C)(=O)=O`, the IC50 (Focal adhesion kinase 1) was 0.026 µM, the IC50 (cells) was over 100 µM and the IC50 (SMMC-7721 [1]) was over 100 µM.

For `CN(c1ncccc1CNc1nc(Nc2ccc3c(c2)CC(=O)N3)nc2[nH]cc(C#N)c12)S(C)(=O)=O`, the IC50 (Focal adhesion kinase 1) was 0.325 µM, the IC50 (cells) was over 100 µM and the IC50 (SMMC-7721 [1]) was over 100 µM.

Compound `CC(=O)NCc1cccc(Nc2nc(NCc3cccnc3N(C)S(C)(=O)=O)c3c(F)c[nH]c3n2)c1` has an IC50 (Focal adhesion kinase 1) of 0.023 µM, an IC50 (cells) of 20.5 µM and an IC50 (SMMC-7721 [1]) of 21.7 µM.

For `CN(c1ncccc1CNc1nc(Nc2ccc3c(c2)CC(=O)N3)nc2[nH]ncc12)S(C)(=O)=O`, the IC50 (Focal adhesion kinase 1) was 0.206 µM.

In the case of `CNC(=O)c1cc(Oc2ccc(NC(=O)Nc3ccc(Cl)c(C(F)(F)F)c3)cc2)ccn1` [SORAFENIB], the Activity [2] is reported as “Non-Toxic”, the Activity (SMMC-7721 [3]) is reported as 343.4 mm3 and the inhibition in vivo at 30 mg/kg (SMMC-7721 [4]) is reported as 45.1%. For the same compound, the Activity [5] was “Non-Toxic”.

Work on `CN(c1ncccc1CNc1nc(Nc2cccc(CN)c2)nc2[nH]cc(F)c12)S(C)(=O)=O` yielded an IC50 (Focal adhesion kinase 1) of 2.1 µM, an IC50 (cells) of over 100 µM and an IC50 (SMMC-7721 [1]) of over 100 µM.
